Test results taken from ChEMBL document CHEMBL1671805, “Biotin ergopeptide probes for dopamine receptors” (J Med Chem, 2011).
The source made the active and inactive calls. No cut-off for these calls is given here.

How the values were obtained:
Ovis aries [1] = organism: Ovis aries; test: Displacement of [3H]-SCH23390 from dopamine D1 receptor in lamb brain striatum membranes at 25 uM; assay type: cell membranes; conditions: Membrane
Procedure, shortened: (§1)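 Lamb striatal membranes (0.5 mg prot/mL) in 50 mM Tris-HCl pH 7.4 with 10 mM MgCl2 were incubated 2 h at 22 C. Radioligand was 0.9 nM [3H]-SCH23390 (D1) or 0.7 nM [3H]-YM09151-2 (D2). Screens used 25 μM compound; competition used increasing concentrations. Nonspecific binding was taken with 10 μM SCH23390 (D1) or raclopride (D2). Bound ligand was filtered and counted. KD values came from a two-state dimer receptor model fit.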

[2] = target: T1, Adenosine receptor A1 (Homo sapiens) (UniProt P30542); test: Displacement of [3H]-R-PIA from adenosine A1 receptor at 25 uM
T1 sequence (whole entry): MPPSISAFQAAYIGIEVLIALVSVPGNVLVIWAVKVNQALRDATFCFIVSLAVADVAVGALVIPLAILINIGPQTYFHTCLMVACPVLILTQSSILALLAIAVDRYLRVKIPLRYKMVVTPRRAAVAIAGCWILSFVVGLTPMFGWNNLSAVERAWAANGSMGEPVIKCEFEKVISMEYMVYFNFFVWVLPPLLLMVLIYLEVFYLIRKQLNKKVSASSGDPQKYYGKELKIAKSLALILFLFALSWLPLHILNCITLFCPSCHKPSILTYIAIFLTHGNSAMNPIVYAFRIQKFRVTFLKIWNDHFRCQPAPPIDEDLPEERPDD
Procedure, shortened: (§2)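 Membranes were incubated with 25 μM compound for 2 h at 22 C in 50 mM Tris-HCl pH 7.4 with 10 mM MgCl2 and 0.2 U/mL ADA. Radioligand was 1.0 nM [3H]-R-PIA (A1) or 1.6 nM [3H]ZM241385 (A2A). Nonspecific binding was taken with 10 μM DPCPX (A1) or ZM241385 (A2A). Separation was by GF/C filtration, then scintillation counting.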

[3] = target: Adenosine receptor A2a (Homo sapiens) (UniProt P29274); test: Displacement of [3H]-ZM241385 from adenosine A2A receptor at 25 uM; procedure, shortened: as §2
Adenosine receptor A2a (Homo sapiens), sequence (P29274 whole entry): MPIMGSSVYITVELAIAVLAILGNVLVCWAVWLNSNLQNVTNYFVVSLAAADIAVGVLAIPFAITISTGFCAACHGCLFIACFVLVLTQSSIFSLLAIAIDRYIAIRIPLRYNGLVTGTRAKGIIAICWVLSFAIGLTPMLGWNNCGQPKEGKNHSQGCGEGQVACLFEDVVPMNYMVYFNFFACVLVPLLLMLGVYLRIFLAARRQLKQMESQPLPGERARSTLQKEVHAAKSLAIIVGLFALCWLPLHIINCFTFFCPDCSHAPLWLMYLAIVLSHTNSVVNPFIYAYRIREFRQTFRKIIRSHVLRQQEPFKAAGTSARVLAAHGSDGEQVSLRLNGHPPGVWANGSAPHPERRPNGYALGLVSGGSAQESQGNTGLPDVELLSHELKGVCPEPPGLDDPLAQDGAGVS

Ovis aries [4] = organism: Ovis aries; test: Displacement of [3H]-YM09151-2 from dopamine D2 receptor in lamb brain striatum membranes at 25 uM; assay type: cell membranes; conditions: Membrane; procedure, shortened: as §1
[5] = Displacement of [3H]-SCH23390 from dopamine D1 receptor high binding affinity site in lamb brain striatum membranes at 25 uM; assay type: cell membranes, Ovis aries, Membrane; procedure, shortened: as §1
[6] = Displacement of [3H]-SCH23390 from dopamine D1 receptor low binding affinity site in lamb brain striatum membranes at 25 uM; assay type: cell membranes, Ovis aries, Membrane; procedure, shortened: as §1
[7] = Displacement of [3H]-YM09151-2 from dopamine D2 receptor high binding affinity site in lamb brain striatum membranes at 25 uM; assay type: cell membranes, Ovis aries, Membrane; procedure, shortened: as §1
[8] = Displacement of [3H]-YM09151-2 from dopamine D2 receptor low binding affinity site in lamb brain striatum membranes at 25 uM; assay type: cell membranes, Ovis aries, Membrane; procedure, shortened: as §1

Row | Activity (Ovis aries [1]) | Activity (Ovis aries [4]) | Structure (SMILES) | also measured
1 | Active |  | CC(=O)N[C@@H](CCCCNC(=O)[C@@H](CCCCNC(=O)[C@@H]1CCCN1C(=O)[C@H](Cc1ccc([N+](=O)[O-])cc1)NC(=O)[C@@H](NC(=O)[C@@H]1C=C2c3cccc4[nH]cc(c34)C[C@H]2N(C)C1)C(C)C)NC(C)=O)C(N)=O | Activity [2]: Active; Activity [3]: Active
2 |  | Active | CC(=O)N[C@@H](CCCCNC(=O)c1ccc(C(=O)c2ccc(C(=O)NCCNC(=O)C3CCCN(C(=O)[C@H](Cc4ccc(F)cc4)NC(=O)[C@H](Cc4ccc([N+](=O)[O-])cc4)NC(=O)[C@@H]4C=C5c6cccc7[nH]cc(c67)C[C@H]5N(C)C4)C3)cc2)cc1)C(N)=O (stereo not given in full) | 
3 |  | Active | CC(=O)N[C@@H](CCCCNC(=O)[C@@H](CCCCNC(=O)C1CCCN(C(=O)[C@H](Cc2ccc(F)cc2)NC(=O)[C@H](Cc2ccc([N+](=O)[O-])cc2)NC(=O)[C@@H]2C=C3c4cccc5[nH]cc(c45)C[C@H]3N(C)C2)C1)NC(C)=O)C(N)=O (stereo not given in full) | Activity [2]: Active; Activity [3]: Active
4 |  |  | CC(=O)N[C@@H](CCCCNC(=O)CCCCCNC(=O)C1CCCN(C(=O)[C@H](Cc2ccc(F)cc2)NC(=O)[C@H](Cc2ccc([N+](=O)[O-])cc2)NC(=O)[C@@H]2C=C3c4cccc5[nH]cc(c45)C[C@H]3N(C)C2)C1)C(N)=O (stereo not given in full) | Activity [2]: Active; Activity [3]: Active
5 |  | Active | CC(=O)N[C@@H](CCC(=O)Nc1ccc(Sc2ccc(NC(=O)C3CCCN(C(=O)[C@H](Cc4ccc(F)cc4)NC(=O)[C@H](Cc4ccc([N+](=O)[O-])cc4)NC(=O)[C@@H]4C=C5c6cccc7[nH]cc(c67)C[C@H]5N(C)C4)C3)cc2)cc1)C(N)=O (stereo not given in full) | 
6 |  | Active | CC(=O)N[C@@H](CCC(=O)Nc1ccc(-c2ccc(NC(=O)[C@@H]3CCCN3C(=O)[C@H](Cc3ccc([N+](=O)[O-])cc3)NC(=O)[C@@H](NC(=O)[C@@H]3C=C4c5cccc6[nH]cc(c56)C[C@H]4N(C)C3)C(C)C)cc2)cc1)C(N)=O | 
7 |  | Active | CC(=O)N[C@@H](CCC(=O)Nc1ccc(-c2ccc(NC(=O)C3CCCN(C(=O)[C@H](Cc4ccc(F)cc4)NC(=O)[C@H](Cc4ccc([N+](=O)[O-])cc4)NC(=O)[C@@H]4C=C5c6cccc7[nH]cc(c67)C[C@H]5N(C)C4)C3)cc2)cc1)C(N)=O (stereo not given in full) | 
8 |  | Active | CC(=O)N[C@@H](CCCCNC(=O)[C@@H](CCCCN)NC(=O)[C@@H]1CCCN1C(=O)[C@H](Cc1ccc([N+](=O)[O-])cc1)NC(=O)[C@@H](NC(=O)[C@@H]1C=C2c3cccc4[nH]cc(c34)C[C@H]2N(C)C1)C(C)C)C(N)=O | 
9 |  | Active | CC(=O)N[C@@H](CCCCNC(=O)CCC(=O)NCCNC(=O)[C@@H]1CCCN1C(=O)[C@H](Cc1ccc([N+](=O)[O-])cc1)NC(=O)[C@@H](NC(=O)[C@@H]1C=C2c3cccc4[nH]cc(c34)C[C@H]2N(C)C1)C(C)C)C(N)=O | 
10 |  | Active | CC(=O)N[C@@H](CCCCNC(=O)c1ccc(-c2ccc(C(=O)NCCNC(=O)C3CCCN(C(=O)[C@H](Cc4ccc(F)cc4)NC(=O)[C@H](Cc4ccc([N+](=O)[O-])cc4)NC(=O)[C@@H]4C=C5c6cccc7[nH]cc(c67)C[C@H]5N(C)C4)C3)cc2)cc1)C(N)=O (stereo not given in full) | 
11 | Active |  | CC(=O)N[C@@H](CCCCNC(=O)CCCCCNC(=O)[C@@H]1CCCN1C(=O)[C@H](Cc1ccc([N+](=O)[O-])cc1)NC(=O)[C@@H](NC(=O)[C@@H]1C=C2c3cccc4[nH]cc(c34)C[C@H]2N(C)C1)C(C)C)C(N)=O | Activity [2]: Active
12 |  |  | CC(C)[C@H](NC(=O)[C@@H]1C=C2c3cccc4[nH]cc(c34)C[C@H]2N(C)C1)C(=O)N[C@@H](Cc1ccc([N+](=O)[O-])cc1)C(=O)N1CCC[C@H]1C(=O)NCCCCCC(=O)NCCCC[C@H](NC(=O)CCCC[C@H]1SC[C@H]2NC(=O)N[C@H]21)C(N)=O | Kd [5]: 107 nM; Kd [6]: 3200 nM; Kd [7]: 260 nM; Kd [8]: 7000 nM
13 | inactive | Active | CC(=O)N[C@@H](CCCCNC(=O)[C@H](N)CCCCNC(=O)[C@@H]1CCCN1C(=O)[C@H](Cc1ccc([N+](=O)[O-])cc1)NC(=O)[C@@H](NC(=O)[C@@H]1C=C2c3cccc4[nH]cc(c34)C[C@H]2N(C)C1)C(C)C)C(N)=O | 
14 | Active | Active | CC(=O)N[C@@H](CCC(=O)NCCCCCCNC(=O)[C@@H]1CCCN1C(=O)[C@H](Cc1ccc([N+](=O)[O-])cc1)NC(=O)[C@@H](NC(=O)[C@@H]1C=C2c3cccc4[nH]cc(c34)C[C@H]2N(C)C1)C(C)C)C(N)=O | 
15 |  | Active | CC(=O)N[C@@H](CCCCNC(=O)CCCC(=O)NCCNC(=O)C1CCCN(C(=O)[C@H](Cc2ccc(F)cc2)NC(=O)[C@H](Cc2ccc([N+](=O)[O-])cc2)NC(=O)[C@@H]2C=C3c4cccc5[nH]cc(c45)C[C@H]3N(C)C2)C1)C(N)=O (stereo not given in full) | 
16 |  |  | CC(=O)N[C@@H](CCCCNC(=O)[C@@H]1CCCN1C(=O)[C@H](Cc1ccc([N+](=O)[O-])cc1)NC(=O)[C@@H](NC(=O)[C@@H]1C=C2c3cccc4[nH]cc(c34)C[C@H]2N(C)C1)C(C)C)C(=O)NCCCC[C@H](NC(=O)CCCC[C@H]1SC[C@H]2NC(=O)N[C@H]21)C(N)=O | Kd [5]: 2100 nM; Kd [6]: > 50000 nM; Kd [7]: 2000 nM; Kd [8]: 23000 nM
17 |  | Active | CC(=O)N[C@@H](CCCCNC(=O)C1CCCN(C(=O)[C@H](Cc2ccc(F)cc2)NC(=O)[C@H](Cc2ccc([N+](=O)[O-])cc2)NC(=O)[C@@H]2C=C3c4cccc5[nH]cc(c45)C[C@H]3N(C)C2)C1)C(N)=O (stereo not given in full) | 
18 | Active | Active | CC(=O)N[C@@H](CCC(=O)NCCNC(=O)[C@@H]1CCCN1C(=O)[C@H](Cc1ccc([N+](=O)[O-])cc1)NC(=O)[C@@H](NC(=O)[C@@H]1C=C2c3cccc4[nH]cc(c34)C[C@H]2N(C)C1)C(C)C)C(N)=O | 

Row | Structure (SMILES) | Activity (Ovis aries [1]) | Activity (Ovis aries [4]) | also measured
19 | CC(=O)N[C@@H](CCCCNC(=O)[C@@H]1CCCN1C(=O)[C@H](Cc1ccc([N+](=O)[O-])cc1)NC(=O)[C@@H](NC(=O)[C@@H]1C=C2c3cccc4[nH]cc(c34)C[C@H]2N(C)C1)C(C)C)C(N)=O | Active | Active | 
